From ChEMBL document CHEMBL4732230, “Design, synthesis, and biological evaluation of 4-benzoylamino-1H-pyrazole-3-carboxamide derivatives as potent CDK2 inhibitors” (Eur J Med Chem, 2021)
pIC50: −log10 of the molar value.

Experiments:
[1] = target: Cyclin-dependent kinase 1/cyclin B1 (Homo sapiens, UniProt P06493); format: protein-complex assay
A2058 = test: Antiproliferative activity against human A2058 cells assessed as reduction in cell viability measured after 96 hrs by Celltiter-Glo luminescent assay; format: functional, cell-based; conditions: A2058, 96 h
Outline: (§1)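 Cells in DMEM (A2058, MRC5) or RPMI 1640 (MV4-11), each with 10% fetal bovine serum and 1% penicillin/streptomycin. Cells were plated in 96-well plates and exposed to serially concentrated compound for 96 h, with DMSO as control. Viability was read by CellTiter-Glo luminescence and IC50 derived.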

CDK2/Cyclin A2 = CDK2/Cyclin A2 (Homo sapiens, UniProt P24941); test: Inhibition of CDK2/cyclin A2 (unknown origin) using FAM-labeled peptide and ATP as substrate preincubated for 10 mins followed by substrate addition by mobility shift assay; format: protein-complex assay
[2] = Cytotoxicity against human LX2 cells assessed as inhibition of cell growth at 100 uM measured after 96 hrs by Celltiter-Glo luminescent assay; format: cell-based
Outline: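 LX2 cells grown in DMEM with 10% fetal bovine serum and 1% penicillin/streptomycin, plated in 96-well plates. They were treated with compound at […] or DMSO control for 96 h. Viability was read by CellTiter-Glo luminescence and expressed as percent inhibition.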

MRC5 = test: Cytotoxicity against human MRC5 cells assessed as reduction in cell viability measured after 96 hrs by Celltiter-Glo luminescent assay; format: cell-based; conditions: MRC5, 96 h
Outline: as §1

MV4-11 = test: Antiproliferative activity against human MV4-11 cells assessed as reduction in cell viability measured after 96 hrs by Celltiter-Glo luminescent assay; format: functional, cell-based; conditions: MV4-11, 96 h
Outline: as §1

Chain of Cyclin-dependent kinase 1/cyclin B1 (P06493 whole entry): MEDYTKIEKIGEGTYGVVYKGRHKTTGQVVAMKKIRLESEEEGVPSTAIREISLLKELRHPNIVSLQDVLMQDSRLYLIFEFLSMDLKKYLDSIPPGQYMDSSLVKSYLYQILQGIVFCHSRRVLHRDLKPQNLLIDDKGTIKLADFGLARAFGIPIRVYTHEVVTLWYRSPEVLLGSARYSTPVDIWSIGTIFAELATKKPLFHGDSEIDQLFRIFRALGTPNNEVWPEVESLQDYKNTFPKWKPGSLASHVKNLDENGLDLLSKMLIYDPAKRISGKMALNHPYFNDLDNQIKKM
Chain of Cyclin-dependent kinase 1/cyclin B1 (P14635 whole entry, further chain): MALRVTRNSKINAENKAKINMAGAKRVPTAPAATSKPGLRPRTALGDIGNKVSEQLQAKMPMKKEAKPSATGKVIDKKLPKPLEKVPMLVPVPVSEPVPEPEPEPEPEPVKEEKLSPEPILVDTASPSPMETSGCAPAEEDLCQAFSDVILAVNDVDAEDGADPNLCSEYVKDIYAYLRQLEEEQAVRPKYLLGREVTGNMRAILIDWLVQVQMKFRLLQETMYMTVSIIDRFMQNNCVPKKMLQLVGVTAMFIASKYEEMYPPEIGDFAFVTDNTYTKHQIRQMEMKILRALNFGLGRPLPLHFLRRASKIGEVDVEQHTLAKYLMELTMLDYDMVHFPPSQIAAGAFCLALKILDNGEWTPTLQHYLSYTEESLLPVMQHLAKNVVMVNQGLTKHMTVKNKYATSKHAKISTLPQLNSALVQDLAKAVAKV

Structure (SMILES) | pIC50 [1] | pIC50 (CDK2/Cyclin A2) | pIC50 (MV4-11) | pIC50 (A2058) | inhibition at 96 h, 100 µM [2] | pIC50 (MRC5)
O=C(Nc1ccc(F)cc1)c1n[nH]cc1NC(=O)c1c(F)cccc1F | 7.85 |  |  | 6.00 |  | 
NC(=O)c1cccc(-c2ccc(F)c(C(=O)Nc3c[nH]nc3C(=O)Nc3ccc(F)cc3)c2F)c1 | 7.16 | 8.10 |  | 5.70 |  | 
Cc1ccc(C(=O)NCCCN2CCOCC2)cc1-c1ccc(F)c(C(=O)Nc2c[nH]nc2C(=O)Nc2ccc(F)cc2)c1F | 5.43 | 6.31 |  | 5.19 |  | 
O=C(NCCCN1CCOCC1)c1cccc(-c2ccc(F)c(C(=O)Nc3c[nH]nc3C(=O)Nc3ccc(F)cc3)c2F)c1 | 6.14 | 7.14 |  | 6.19 |  | 
Nc1ccc(-c2ccc(F)c(C(=O)Nc3c[nH]nc3C(=O)Nc3ccc(F)cc3)c2F)cn1 | 5.90 | 6.92 |  | 5.07 |  | 
Cc1ccc(-c2ccc(F)c(C(=O)Nc3c[nH]nc3C(=O)Nc3ccc(F)cc3)c2F)cn1 | 5.73 | 6.79 |  |  |  | 

Further lines, with some results ahead:

pIC50 [1] | pIC50 (CDK2/Cyclin A2) | pIC50 (MV4-11) | Structure (SMILES) | pIC50 (A2058) | inhibition at 96 h, 100 µM [2] | pIC50 (MRC5)
6.46 | 7.17 |  | CN1CCN(CCNC(=O)c2cccc(-c3ccc(F)c(C(=O)Nc4c[nH]nc4C(=O)Nc4ccc(F)cc4)c3F)c2)CC1 |  |  | 
6.36 | 7.07 |  | O=C(Nc1ccc(F)cc1)c1n[nH]cc1NC(=O)c1c(F)ccc(-c2ccccc2)c1F | 5.63 |  | 
6.56 | 7.29 |  | O=C(Nc1ccc(F)cc1)c1n[nH]cc1NC(=O)c1c(F)ccc(-c2ccc(F)nc2)c1F | 5.20 |  | 
 |  | 6.41 | O=C(NC1CCNCC1)c1n[nH]cc1NC(=O)c1c(Cl)cccc1Cl [AT-7519] |  | 39.4% | 6.37
